Measured values: ChEMBL document CHEMBL5154815, “A Series of Substituted Bis-Aminotriazines Are Activators of the Natriuretic Peptide Receptor C” (J Med Chem, 2022)
Active and inactive are the calls of the source. The rule behind the calls is not given here.

What was measured:
[1] = Half life in fasted C57BL/6 mouse at 3 mg/kg, iv by LC-MS/MS analysis; type: ADME, organism-based; conditions: in vivo
[2] = target: T1, Atrial natriuretic peptide receptor 3 (Rattus norvegicus) (UniProt P41740); assay: Agonist activity at NPRC in rat small mesenteric arteries assessed as inhibition of cANF4-23 induced vasorelaxation in presence of M372049 by Organ bath assay; type: tissue-based; conditions: Artery, filed as agonist
T1 sequence (whole entry): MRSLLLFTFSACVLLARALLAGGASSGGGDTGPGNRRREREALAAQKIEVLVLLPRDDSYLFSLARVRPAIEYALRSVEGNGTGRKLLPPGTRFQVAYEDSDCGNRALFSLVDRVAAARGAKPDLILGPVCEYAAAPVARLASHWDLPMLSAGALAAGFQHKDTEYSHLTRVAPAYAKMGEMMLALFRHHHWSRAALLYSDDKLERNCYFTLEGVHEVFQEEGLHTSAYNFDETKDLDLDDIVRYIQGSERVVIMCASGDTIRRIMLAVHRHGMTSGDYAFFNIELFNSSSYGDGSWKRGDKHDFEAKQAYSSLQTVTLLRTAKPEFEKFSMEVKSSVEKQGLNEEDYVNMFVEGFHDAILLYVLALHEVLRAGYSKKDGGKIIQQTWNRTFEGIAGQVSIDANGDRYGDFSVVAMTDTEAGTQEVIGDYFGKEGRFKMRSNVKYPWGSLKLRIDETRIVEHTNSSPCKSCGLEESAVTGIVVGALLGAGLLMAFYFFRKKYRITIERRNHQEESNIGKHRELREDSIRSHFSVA
Summary of the method: (§1)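 Small mesenteric artery rings from male Wistar rats in classical tissue-bath pharmacology. Vessels were preincubated 15 min with M372049 10 μM or osteocrin 100 nM before the vasorelaxant response to test agents was assessed.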

[3] = target: T2, Atrial natriuretic peptide receptor 3 (Rattus norvegicus, UniProt P41740); assay: Agonist activity at NPRC in rat small mesenteric arteries assessed as vasorelaxation preincubated with M372049 for 15 mins followed by compound treatment by Organ bath assay; type: tissue-based, Artery
T2 sequence (P41740 whole entry): T1 sequence (whole entry)

[4] = target: T3, Cytochrome P450 2C8 (Homo sapiens, UniProt P10632); assay: Inhibition of CYP2C8 in human liver microsomes using amodiaquine as a substrate preincubated for 10 mins followed by NADPH addition and measured after 10 mins by LC/MS/MS analysis
T3 sequence (P10632 whole entry): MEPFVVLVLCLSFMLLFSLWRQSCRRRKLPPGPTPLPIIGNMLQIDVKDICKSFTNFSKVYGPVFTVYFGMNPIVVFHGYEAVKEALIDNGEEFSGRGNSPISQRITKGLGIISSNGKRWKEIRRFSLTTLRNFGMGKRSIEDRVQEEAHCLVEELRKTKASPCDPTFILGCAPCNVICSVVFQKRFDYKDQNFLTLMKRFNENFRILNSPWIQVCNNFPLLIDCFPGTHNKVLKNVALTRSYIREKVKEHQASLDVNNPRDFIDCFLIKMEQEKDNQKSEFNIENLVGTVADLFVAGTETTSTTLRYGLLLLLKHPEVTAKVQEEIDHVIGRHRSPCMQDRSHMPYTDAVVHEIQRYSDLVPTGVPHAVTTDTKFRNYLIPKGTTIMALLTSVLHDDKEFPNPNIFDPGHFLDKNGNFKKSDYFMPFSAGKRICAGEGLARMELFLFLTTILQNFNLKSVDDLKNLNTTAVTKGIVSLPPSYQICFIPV

[5] = Cmax in fasted C57BL/6 mouse at 10 mg/kg, po by LC-MS/MS analysis; type: ADME, organism-based; set-up: dose 10 mg/kg, route po; conditions: in vivo
Summary of the method: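 EDTA-K2 plasma was protein-precipitated with internal standard and centrifuged 20 min at 4 °C. Analysis by LC-MS/MS against a 1–1000 ng/mL calibration curve.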

[6] = target: T4, Cytochrome P450 1A2 (Homo sapiens, UniProt P05177); assay: Inhibition of CYP1A2 in human liver microsomes using phenacetin as substrate preincubated for 10 mins followed by NADPH addition and measured after 10 mins by LC/MS/MS analysis
T4 sequence (P05177 whole entry): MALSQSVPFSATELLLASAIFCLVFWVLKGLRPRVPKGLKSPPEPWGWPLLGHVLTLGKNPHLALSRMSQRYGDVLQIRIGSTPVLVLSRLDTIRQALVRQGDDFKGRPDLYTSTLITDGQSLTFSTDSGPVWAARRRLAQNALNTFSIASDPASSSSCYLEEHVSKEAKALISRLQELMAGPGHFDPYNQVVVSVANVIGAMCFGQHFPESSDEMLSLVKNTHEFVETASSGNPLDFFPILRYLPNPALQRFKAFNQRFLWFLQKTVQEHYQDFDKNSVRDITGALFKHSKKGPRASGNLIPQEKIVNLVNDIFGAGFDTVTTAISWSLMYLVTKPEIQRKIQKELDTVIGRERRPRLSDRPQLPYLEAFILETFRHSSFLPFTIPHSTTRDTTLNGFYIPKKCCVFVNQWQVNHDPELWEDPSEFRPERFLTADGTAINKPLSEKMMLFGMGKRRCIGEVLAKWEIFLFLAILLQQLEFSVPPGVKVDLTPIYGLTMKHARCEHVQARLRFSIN

[7] = Half life in fasted C57BL/6 mouse at 10 mg/kg, po by LC-MS/MS analysis; type: ADME, organism-based; conditions: in vivo
[8] = target: T1, Atrial natriuretic peptide receptor 3 (Rattus norvegicus); assay: Agonist activity at NPRC in rat small mesenteric arteries assessed as inhibition of cANF4-23 induced vasorelaxation in presence of osteocrin by Organ bath assay; type: tissue-based; conditions: Artery, filed as agonist; summary of the method: as §1
[9] = target: T2, Atrial natriuretic peptide receptor 3; assay: Agonist activity at NPRC in rat aorta assessed as vasorelaxation by Organ bath assay; type: tissue-based
[10] = Protein binding in human plasma by equilibrium dialysis assay
[11] = rat, hepatocytes, 20 min, 1 µM
[12] = Oral bioavailability in fasted C57BL/6 mouse at 10 mg/kg by LC-MS/MS analysis; type: ADME, organism-based; conditions: in vivo
[13] = target: T1, Atrial natriuretic peptide receptor 3 (Rattus norvegicus); assay: Agonist activity at NPRC in rat aorta assessed as inhibition of cANF4-23 induced vasorelaxation in presence of osteocrin by Organ bath assay; type: tissue-based; conditions: filed as agonist
[14] = Clearance in fasted C57BL/6 mouse at 3 mg/kg, iv by LC-MS/MS analysis; type: ADME, organism-based; conditions: in vivo
[15] = AUC (0 to infinity) in fasted C57BL/6 mouse at 3 mg/kg, iv by LC-MS/MS analysis; type: ADME, organism-based; set-up: time infinity, dose 3 mg/kg, route iv; conditions: in vivo

**Q.** Which half-life [1] does the source give for `CC(=O)Nc1ccc(Nc2ncnc(NCCC(=O)OC(C)(C)C)n2)cc1` here?
**A.** 0.566 h

**Q.** What about the Activity [2] of the same molecule?
**A.** Active

**Q.** What about the EC50 [3] of the same molecule?
**A.** 8.64 µM

**Q.** And the IC50 [4]?
**A.** > 50 µM

**Q.** And the Cmax [5]?
**A.** 612 ng/mL

**Q.** What about the IC50 [6] of the same molecule?
**A.** > 50 µM

**Q.** And the half-life [7]?
**A.** 1.37 h

**Q.** And the Activity [8]?
**A.** Active

**Q.** And the EC50 [9]?
**A.** 15.5 µM

**Q.** What about the PPB [10] of the same molecule?
**A.** 71%

**Q.** And the t1/2 [11]?
**A.** 1.952 h

**Q.** And the F [12]?
**A.** 43.8%

**Q.** What about the Activity [13] of the same molecule?
**A.** Active

**Q.** And the clearance [14]?
**A.** 112 mL/min/kg

**Q.** What about the AUC(0-inf) [15] of the same molecule?
**A.** 448 ng·h/mL
